Laboratory results from PubChem BioAssay AID804 (SRMLSC, 2007).
In all, about 140,000 compounds went through this assay and about 710 (0.51%) were called active.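 The calls were made as follows: active = inhibition above a set limit, 3 SD over the mean compound inhibition (cut at about 44% in these data); inactive = the rest.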 The full list was thinned out, with actives kept by preference.

Assay: BB579 yeast growth reduction, restrictive medium – S. cerevisiae, yeast lifespan-shortening project, primary screen (AID 804)
Details: OD615, 48 h, at 10 µM, hits give high values
Procedure, shortened: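 Material: Saccharomyces cerevisiae DeaD strain BB579, replicative lifespan model yeast; buffer or medium: CSMM-D restrictive synthetic medium containing dextrose (glucose); compound: 10 µM single dose, DMSO 0.25%; timing: 48 h compound exposure at 30 °C after 4 h preincubation; signal: turbidity as optical density at 615 nm; benchmarks: positive control amphotericin B 10 µg/mL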
For `O=C(COC(=O)/C=C/c1cn(-c2ccccc2)nc1-c1cccnc1)Nc1ccc(Cl)cc1Cl`, the inhibition was -21.4% (inactive).
For `COc1ccc(CCNC(=O)c2ccco2)cc1`, the inhibition was -10.2% (inactive).
For `COc1ccc(Br)cc1/C=N/n1c(C)nnc1C`, the inhibition was -33.3% (inactive).
With `NC(=O)C[C@@H]1NC(=O)CNC(=O)c2cc([N+](=O)[O-])cc(I)c2NCCC(C(N)=O)NC1=O` (stereo partly specified) the inhibition was 1.08% (inactive).
For `O=C(Cc1c[nH]c2ccccc12)N/N=C/c1cccc(F)c1`, the inhibition was -39.1% (inactive).
In the case of `O=C(Nc1ccc([N+](=O)[O-])cc1)C1(c2ccccc2)CCOCC1`, the inhibition is reported as -16.4% (inactive).
For `O=C(COC(=O)CSc1nnc(-c2ccc(Cl)cc2)o1)Nc1cc(Cl)cc(Cl)c1`, the inhibition was -26.3% (inactive).
For `O=C(COC(=O)c1cc(-c2cccs2)nn1-c1ccccc1)Nc1cc([N+](=O)[O-])ccc1Cl`, the inhibition was -30.3% (inactive).
With `CCCCOc1ccc(C(=O)NCC(=O)OCC(=O)N2CCN(S(=O)(=O)c3ccc(C)cc3C)CC2)cc1` the inhibition was -38.7% (inactive).
For `COc1ccc(C(=O)O/N=C(\N)Cc2ccc(Cl)cc2Cl)cc1OC`, the inhibition was -25.8% (inactive).
In the case of `C=CCN(CC=C)S(=O)(=O)c1ccc(C(=O)Nc2nc3c(s2)CCc2ccccc2-3)cc1`, the inhibition is reported as -67.9% (inactive).
In the case of `O=[N+]([O-])c1cc(C(F)(F)F)ccc1NN=C1CCCC1`, the inhibition is reported as -8.75% (inactive).
In the case of `COC(=O)Cn1c(=NC(=O)c2cc(OC)c(OC)c(OC)c2)sc2cc(OC)ccc21`, the inhibition is reported as -32.8% (inactive).
With `Cc1c(C=O)c2ccccn2c1C(=O)c1ccncc1` the inhibition was 43.9% (active).
In the case of `CC(=O)N1C(C)c2ccccc2C(C)(C)CC12CCCCC2` (stereo unspecified), the inhibition is reported as -16.3% (inactive).
For `CCn1ncc(CNC(=O)C2(C)CC2(Br)Br)c1C` (stereo unspecified), the inhibition was -38.8% (inactive).
With `CCCc1cc(-c2nc(-c3ccc(C)cc3)cs2)ccn1` the inhibition was 6.88% (inactive).
For `N=c1oc2ccccc2cc1C(=O)N/N=C/c1ccccc1`, the inhibition was -35.6% (inactive).
In the case of `COc1cccc(N(C(=O)C2COc3ccccc3O2)C(C(=O)NC2CCCCC2)c2ccc(O)cc2)c1` (stereo unspecified), the inhibition is reported as -6.16% (inactive).
With `CC(=O)NC1=NN(C(C)=O)C(C)(c2ccc(C)cc2)S1` (stereo unspecified) the inhibition was -33.1% (inactive).
In the case of `CCOc1cc(N2CCOCC2)c(OCC)cc1NC(=O)COC(=O)[C@H](Cc1c[nH]c2ccccc12)NC(C)=O`, the inhibition is reported as -16% (inactive).
For `CCN1/C(=C/c2ccc3ccc(C)cc3[n+]2CC)Sc2ccccc21`, the inhibition was 82.5% (active).
With `O=C(Cc1ccc(Cl)c(Cl)c1)Nc1ccc(SC(F)F)cc1` the inhibition was -39.5% (inactive).
For `COc1cc(NC(=O)c2ccccc2NS(=O)(=O)c2ccc(Cl)s2)cc(OC)c1`, the inhibition was -5.4% (inactive).
For `O=S(=O)(c1ccc(F)cc1)N1CCN(C(=S)NCc2ccco2)CC1`, the inhibition was -18% (inactive).
For `CCOC(=O)C1CCN(C(=O)/C=C/c2cc(OC)c(OC)c(OC)c2)CC1`, the inhibition was -12.6% (inactive).
For `CC(=O)c1c(N2CCN(c3ccc(F)cc3)CC2)nc(=S)n(-c2ccccc2)c1C`, the inhibition was -54.2% (inactive).
For `Cc1cc(Br)ccc1NC(=O)C1CCCO1` (stereo unspecified), the inhibition was -21.5% (inactive).
With `COc1ccc(CN2CN(C(C)C)CSC2=S)cc1` the inhibition was 68.5% (active).
In the case of `CN(Cc1ccccc1)C(=O)COC(=O)c1ccccc1Nc1ccccc1`, the inhibition is reported as -8.71% (inactive).
For `O=C(CC(O)(C(F)(F)F)C(F)(F)F)Nc1ccc(Cl)c(Cl)c1`, the inhibition was 80.1% (active).
In the case of `COc1ccc(C(=O)C[n+]2ccc(C)cc2)cc1`, the inhibition is reported as -28.4% (inactive).
For `Cc1ccc(NC(=O)COC(=O)CCc2nc3ccccc3n2-c2ccccc2)c(C)c1`, the inhibition was -45.6% (inactive).
With `CN1CCC(=NNC(=O)c2ccc(N(Cc3ccc(Cl)cc3)S(C)(=O)=O)cc2)CC1` the inhibition was -8.48% (inactive).
With `CCc1ccc2c(c1)C(c1ccc([N+](=O)[O-])cc1)=NNC(c1ccccc1)=N2` the inhibition was -23.5% (inactive).
For `Nc1nc(NC(=O)/C=C/c2ccccc2)nn1-c1ccccc1`, the inhibition was -11.2% (inactive).
In the case of `CC(C)c1nc2ccc(C(=O)O)cc2[nH]1`, the inhibition is reported as -7.86% (inactive).
With `CC(C)CNC(=S)Nc1ccc(F)cc1` the inhibition was 14.5% (inactive).
With `CNc1ccc(NC(C)=O)cc1[N+](=O)[O-]` the inhibition was -4.52% (inactive).
In the case of `Cc1ccc(-c2nn(C(C)(C)C)c3ncnc(N)c23)cc1`, the inhibition is reported as 81.2% (active).
With `Clc1cccc(CN2COc3c(cc(Cl)c4cccnc34)C2)c1` the inhibition was 99.4% (active).
In the case of `OC(CNCC1CCCO1)Cn1c2ccc(Br)cc2c2cc(Br)ccc21` (stereo unspecified), the inhibition is reported as 98.7% (active).
For `CN1c2ccccc2-c2nc3ccccc3n2C1c1ccco1` (stereo unspecified), the inhibition was -46.1% (inactive).
With `NC(N)=N/N=C/c1ccc(OCc2ccc(Cl)cc2Cl)cc1` the inhibition was 99.3% (active).
With `COc1ccc2nc(Nc3nc(-c4cc5ccccc5oc4=O)cs3)sc2c1` the inhibition was -1.96% (inactive).
For `O=C(Nc1cccc([N+](=O)[O-])c1)c1ccc2c(c1)OCO2`, the inhibition was -10.3% (inactive).
In the case of `CC(CNc1ccc([N+](=O)[O-])c2cccnc12)Nc1c([N+](=O)[O-])cc(C(F)(F)F)cc1[N+](=O)[O-]` (stereo unspecified), the inhibition is reported as -23.5% (inactive).
In the case of `O=C(Nc1ccc2ccccc2c1)/C(=C/c1cccc(Br)c1)NC(=O)c1ccco1`, the inhibition is reported as -32.8% (inactive).
With `CCOC(=O)c1ccccc1C(=O)N1CCOCCOCCOCC1` the inhibition was -13.3% (inactive).
With `Cc1ccc(N2C(=O)C(NC(=O)c3c(F)cccc3F)(C(F)(F)F)C3=C2CC(C)(C)CC3=O)cc1` (stereo unspecified) the inhibition was -1.52% (inactive).
For `Cc1ccc(C(=O)Nc2sc(Cc3ccc4c(c3)OCO4)c(C)c2C(N)=O)cc1`, the inhibition was -10.9% (inactive).
For `CCCCC(O)(CCCC)C(=O)NN(C(=O)CCl)c1ccccc1`, the inhibition was -4.22% (inactive).
For `Cc1ccc(-n2c(SCC(=O)N3c4ccccc4Sc4ccccc43)nnc2-c2ccncc2)cc1`, the inhibition was -47.4% (inactive).
For `COc1ccc(NC(=S)NCc2cccs2)c(OC)c1`, the inhibition was -22.6% (inactive).
With `CC(C)C(=O)Nc1ccc2c3c(cccc13)CC2` the inhibition was -41.5% (inactive).
For `Cc1ccc(Cl)cc1N1CCN(C(=O)c2cccc3c(=O)c(C)c(-c4ccccc4)oc23)CC1`, the inhibition was -11.9% (inactive).
In the case of `Cc1nc2ccc(C(=O)O)cc2[nH]1`, the inhibition is reported as 44.4% (active).
For `Cc1nn(C)c(C(=O)NNC(=S)NC2CCCCC2)c1Cl`, the inhibition was -11.7% (inactive).
With `Cc1ncc(CC(=O)n2cc(C(=O)c3cc(Cl)ccc3O)cn2)s1` the inhibition was 68.2% (active).
With `Cc1ccc(C(=O)NCC2CCCO2)o1` (stereo unspecified) the inhibition was -26.6% (inactive).
In the case of `Cc1nn(Cc2ccccc2)c(C)c1C(=O)NCCN1C(=O)S/C(=C\c2ccc(F)cc2)C1=O`, the inhibition is reported as -32.9% (inactive).
For `Cn1c(SCC(=O)Nc2cccc(O)c2)nnc1-c1ccc(S(=O)(=O)N2CCOCC2)cc1`, the inhibition was 2.85% (inactive).
For `CC1CCN(c2ccc(C(=O)Nc3nnc(C4CC4)s3)cc2[N+](=O)[O-])CC1`, the inhibition was -33% (inactive).
For `Cc1cccc(OP(=O)(Nc2c(C)n(C)n(-c3ccccc3)c2=O)Oc2cccc(C)c2)c1`, the inhibition was -0.66% (inactive).
In the case of `CCc1ccc(NC(=O)CC2C(=O)NCCN2C(=S)Nc2ccccc2)cc1` (stereo unspecified), the inhibition is reported as -24.6% (inactive).
In the case of `COc1cccc(NC(=S)N(CCc2c(C)[nH]c3ccccc23)Cc2ccco2)c1`, the inhibition is reported as -16.9% (inactive).
For `O=c1[nH]n(-c2cccc(Cl)c2)c2ncccc12`, the inhibition was -63.7% (inactive).
In the case of `COc1cc(Br)cc(/C=N/c2ncn[nH]2)c1O`, the inhibition is reported as 54.7% (active).
For `O=C(CSc1ncn[nH]1)Nc1nsc(-c2ccccc2)n1`, the inhibition was 4.99% (inactive).
For `Cc1c(Cl)cnc(NC(=O)COC(=O)c2ccc(S(=O)(=O)NCc3ccco3)cc2)c1Cl`, the inhibition was -12.2% (inactive).
In the case of `CCc1cc(C(N)=O)c(NC(=O)c2ccc(OC)cc2)s1`, the inhibition is reported as 13.8% (inactive).
For `CC(C)(C)C1C/C(=C/c2ccco2)C(=O)/C(=C/c2ccco2)C1` (stereo unspecified), the inhibition was -19.6% (inactive).
With `CCCCC1N2CC3([N+](=O)[O-])CN1CC([N+](=O)[O-])(C2)C3(C)C` (stereo unspecified) the inhibition was -27.8% (inactive).
With `S=C(NCc1ccc(Cl)cc1)NC12CC3CC(CC(C3)C1)C2` the inhibition was 50% (active).
In the case of `COc1ccc([C@H]2[C@H](C(C)=O)N3N=Cc4ccccc4C3C23C(=O)OC(C)(C)OC3=O)cc1` (stereo partly specified), the inhibition is reported as -14.6% (inactive).
With `COc1ccc(CCNC(=O)CSc2nc(-c3ccc(OC)c(OC)c3)ccc2C#N)cc1` the inhibition was -21.2% (inactive).
In the case of `CNC(=O)c1cc2c(ccc3ccccc32)oc1=N`, the inhibition is reported as 87% (active).
In the case of `O=c1c(Cl)c(NCc2ccc(F)cc2Cl)cnn1C12CC3CC(CC(C3)C1)C2`, the inhibition is reported as -27.1% (inactive).
With `Cc1ccc(CNC(=O)Cn2c(=O)c3sccc3n(Cc3cccc([N+](=O)[O-])c3)c2=O)cc1` the inhibition was -44.2% (inactive).
For `CN(c1nc2ccccc2n2c(-c3ccco3)nnc12)S(=O)(=O)c1ccccc1`, the inhibition was -17.9% (inactive).
With `Cn1c(=O)c(C(=O)Nc2ncccn2)c(O)c2ccccc21` the inhibition was 68.5% (active).
With `CCn1c(C(C)NC(=O)c2ccc(C)cc2)n[nH]c1=S` (stereo unspecified) the inhibition was -50.9% (inactive).
With `Cn1c(-c2ccco2)nc2cc3ccccc3cc21` the inhibition was 60.5% (active).
In the case of `O=C(Nc1ncccn1)c1cccs1`, the inhibition is reported as -21.9% (inactive).
For `Cc1nc(N2CCCC2C(=O)O)c2oc3ccccc3c2n1` (stereo unspecified), the inhibition was -21.7% (inactive).
For `Cc1ccc(NC(=O)c2cccs2)cc1S(=O)(=O)N(C)C`, the inhibition was -35.7% (inactive).
For `COc1cccc(/C=N/Nc2ncc(C(F)(F)F)cc2Cl)c1O`, the inhibition was 64.1% (active).
For `Cc1ccc2[nH]c(=O)c(CC=C(Cl)Cl)c(C)c2c1`, the inhibition was -51.5% (inactive).
In the case of `Cc1c(Cl)cccc1NC(=O)Nc1ccc(C(=O)N2CCCC2)cc1`, the inhibition is reported as -7.32% (inactive).
In the case of `COC(=O)Cn1c2ccc(C)cc2c2nc(C)sc21`, the inhibition is reported as 43.6% (active).
For `CCNC(=O)NC(=O)C(C)OC(=O)C1CCN(S(=O)(=O)c2ccccc2F)CC1` (stereo unspecified), the inhibition was 6.21% (inactive).
